Results reported in ChEMBL document CHEMBL1142153, “Pharmacokinetics and disposition of CS-023 (RO4908463), a novel parenteral carbapenem, in animals” (Antimicrob Agents Chemother, 2007).

Tests used:
Rattus norvegicus [1] = assay: AUC (0-inf) in rat assessed as radioactivity at 10 mg/kg, iv; type: ADME, organism-based, Plasma; parameters: time infinity, dose 10 mg/kg, route intravenous; conditions: in vivo
Outline: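 [14C]CS-023 with unlabeled drug in saline, 10 mg/kg single i.v. bolus (rats via tail vein, 4.58 MBq/kg; monkeys via cephalic vein, 3 MBq/kg). Blood drawn with heparin (rat jugular, monkey femoral vein) at set times. Plasma centrifuged at 4°C, and total radioactivity counted by liquid scintillation with tissue solubilizer. Quantitation limit was twice background.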

Rattus norvegicus [2] = assay: Urinary excretion ratio in rat assessed as radioactivity at 10 mg/kg, iv after 7 days; type: ADME, organism-based, Urine; parameters: dose 10 mg/kg, route intravenous; conditions: in vivo, 168 h
Outline: (§1)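 Rats were dosed i.v. via the tail vein with [14C]CS-023 at 10 mg/kg (4.58 MBq/kg) in saline, then kept in individual metabolic cages for separate urine and feces collection over 7 days. Samples up to 24 h were collected at around 4°C into 0.5 M MOPS pH 6.0, and feces were homogenized. Radioactivity was measured by liquid scintillation counting. Parent drug and metabolite were apportioned by silica TLC (3% NaCl:acetonitrile 2:1) with imaging-plate analysis. n=4.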

Rattus norvegicus [3] = assay: Fecal excretion ratio in rat assessed as radioactivity at 10 mg/kg, iv after 7 days; type: ADME, organism-based; parameters: dose 10 mg/kg, route intravenous; conditions: in vivo, 168 h; outline: as §1
Rattus norvegicus [4] = assay: Biliary excretion in bile duct cannulated rat assessed as radioactivity at 10 mg/kg, iv after 48 h; type: ADME, organism-based; parameters: dose 10 mg/kg, route intravenous; conditions: in vivo
Outline: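 Rats had bile-duct cannulation by laparotomy under diethyl ether and were housed in Bollman cages. They were then dosed i.v. with [14C]CS-023 at 10 mg/kg in saline. Bile was collected on ice over set intervals, and radioactivity was measured by liquid scintillation counting.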

Macaca fascicularis [5] = assay: AUC (0-inf) in monkey assessed as radioactivity at 10 mg/kg, iv; conditions: cynomolgus monkey, in vivo
Macaca fascicularis [6] = assay: Fecal excretion ratio in monkey assessed as radioactivity at 10 mg/kg, iv after 7 days; conditions: cynomolgus monkey, in vivo, 168 h
Macaca fascicularis [7] = assay: Urinary excretion ratio in monkey assessed as radioactivity at 10 mg/kg, iv after 7 days; conditions: cynomolgus monkey, in vivo, 168 h

SMILES: C[C@@H](O)[C@H]1C(=O)N2[C@@H]1[C@@H](C)C(S[C@H]1C[C@@H](C(=O)N3CC[C@H](NC(=O)CNC(=N)N)C3)N(C)C1)=[14C]2C(=O)O
- AUC (Rattus norvegicus [1]): 26800 ng·h/mL
- Activity (Rattus norvegicus [2]): 87.1%
- Activity (Rattus norvegicus [3]): 12.5%
- Activity (Rattus norvegicus [4]): 0.54%
- AUC (Macaca fascicularis [5]): 87400 ng·h/mL
- Activity (Macaca fascicularis [6]): 7.5%
- Activity (Macaca fascicularis [7]): 88%
